# Source: PubChem BioAssay
# Hits are enriched below; roughly 2.6% of the tested compounds scored in any of these assays.
# CHT PAM: human CHT allosteric activation; Q9GZV3; CHT-expressing cells, membrane potential dye, choline EC20; stronger effect = higher value; LV-AA mutant CHT in HEK293 cells; B-score at 10 µM; 310,000 tested, 0.49% active; AID 488977;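 active = initial fluorescence not abnormally high and integrated response B-score, plate-corrected, over 3 SD above library mean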
# Target sequence (Q9GZV3 whole entry, looked up): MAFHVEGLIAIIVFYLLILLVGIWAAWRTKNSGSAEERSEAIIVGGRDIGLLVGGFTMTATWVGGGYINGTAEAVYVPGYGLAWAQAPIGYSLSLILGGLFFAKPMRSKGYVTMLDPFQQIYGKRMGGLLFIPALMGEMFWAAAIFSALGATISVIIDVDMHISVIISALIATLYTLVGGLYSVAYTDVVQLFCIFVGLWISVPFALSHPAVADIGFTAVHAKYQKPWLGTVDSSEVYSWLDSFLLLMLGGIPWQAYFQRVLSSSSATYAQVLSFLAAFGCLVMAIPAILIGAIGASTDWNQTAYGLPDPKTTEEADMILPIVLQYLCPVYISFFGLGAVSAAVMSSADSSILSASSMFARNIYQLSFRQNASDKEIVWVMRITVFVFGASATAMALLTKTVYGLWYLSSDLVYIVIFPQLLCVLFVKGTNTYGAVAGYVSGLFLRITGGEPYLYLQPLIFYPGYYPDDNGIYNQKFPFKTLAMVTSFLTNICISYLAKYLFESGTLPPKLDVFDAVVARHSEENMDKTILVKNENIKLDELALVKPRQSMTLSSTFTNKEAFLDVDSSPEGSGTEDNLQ
# T cruzi inh: blocks replication of Trypanosoma cruzi; inhibition, % (no concentration beside the values); 300,000 tested, 1.4% active; AID 1885; T. cruzi beta-gal in NIH3T3, luminescence, 90 h;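 active = mean inhibition across valid replicates above about 55%, limit read from the data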;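 note: signal also drops with host cell toxicity which is not excluded here; 0% = plate median of DMSO wells and 100% = zero luminescence signal; higher percent means less beta-gal luminescence so fewer parasites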
#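 Assay system: NIH/3T3 fibroblasts plus reporter T. cruzi. Amount: NIH/3T3 cells, 5,000 per well. Buffer or medium: DMEM, 2% fetal bovine serum. Doses: compound pinned at 50 nL/well, DMSO. Schedule: ≥90 h infection period, 3 h prior cell attachment. Signal: luminescent β-galactosidase signal after 60 min lysis. Read-out: parasite load inhibition, %.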
# PolyA inh: blocks polyadenylation in yeast reporter cells; AID 1875; S. cerevisiae SKY197-pL101 polyadenylation reporter, beta-gal luminescence; efflux-impaired pdr1/pdr3 knockout yeast; score 100 = 6 SD above DMSO; 300,000 tested, 0.02% active; activity score, % at 12 µM;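 active = lowest replicate activity score at least 50, where 100 means six control SD above control mean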;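 note: yeast exposed to compound for 9 h at 30 °C; higher score means more reporter readthrough which indicates perturbed polyadenylation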
# CHT inh: inhibitors of human choline transporter CHT; Q9GZV3; CHT-expressing cells, membrane potential dye, choline response; stronger effect = lower value; B-score at 10 µM; 310,000 tested, 0.86% active;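 active = B-score over 3 SD under the library average, and starting fluorescence ratio not unusually high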;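 note: choline stimulus applied at its EC90 after an EC20 pre-addition; B-score computed on integrated fluorescence ratio after choline addition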
# CHT block conf: human CHT inhibition, confirmatory screen; shares compounds with CHT inh; CHT-expressing cells, choline membrane potential dye; LV-to-AA substituted CHT, HEK293 cells; CHT activity remaining % of control (stronger effect = lower value), % at 10 µM; 2,400 tested, 70% active;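 active = choline transporter activity left, mean of duplicates at 10 µM, below buffer-only control mean minus 3 SD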;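 note: depolarization triggered by choline at its EC90 following an EC20 pre-addition; 0% = hemicholinium-3 full block and 100% = buffer-only control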
# HEK293 MPD ctr: activity in parental HEK293 cells lacking CHT; shares compounds with CHT inh; membrane potential dye, choline response; active = decrease or increase beyond buffer ±3SD; membrane potential ratio readout (active if shifted either direction beyond buffer ±3SD; no single direction) at 10 µM; 2,400 tested, 4% active; AID 493222;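 note: parental cells lack the transporter so any hit is non-specific; ratio is peak minus trough fluorescence over baseline after EC90 choline challenge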
# * = called active by the depositor; i = inactive; ? = inconclusive; / = no result given.
SMILES,CHT PAM,T cruzi inh,PolyA inh,CHT inh,CHT block conf,HEK293 MPD ctr
COc1cc(C2Nc3cc(C)c(C)cc3NC3=C2C(=O)CC(C)(C)C3)ccc1OC(C)=O (stereo not given),i,3,-1,i,/,/
COc1ccc(CCNC(=O)[C@H](C)N2C(=O)N3CCc4c([nH]c5ccccc45)[C@@]3(C)C2=O)cc1OC,i,12,-7,i,/,/
COc1cc(/C=C2\C(=O)ON=C2c2ccccc2)cc(Cl)c1O,i,-8,19,i,/,/
Cc1cc(C)nc(SCc2cc(=O)c(OC(=O)c3ccco3)co2)n1,i,4,3,-6.1*,17%*,i
Cc1ccccc1C(=O)c1cccn1CC(=O)NC(C)c1ccccc1 (stereo not given),i,8,1,-6.8*,35%*,i
NC(=O)C1CCN(C(=O)c2ccc3c(=O)n(Cc4ccco4)c(SCc4ccc([N+](=O)[O-])cc4)nc3c2)CC1,i,6,-10,i,/,/
CN1/C(=C/C(=O)c2nc(S(C)(=O)=O)ncc2Cl)C(C)(C)c2ccccc21,i,40,-34,-11*,54%*,i
CCOc1ccccc1CN1CCNC(=O)C1CC(=O)NCCc1ccccn1 (stereo not given),i,-5,-1,i,/,/
Cc1ccc(C)c(Cn2c3ccccc3c3cnn(CC(=O)NCCN4CCOCC4)c(=O)c32)c1,i,4,-5,i,/,/
CCOC(=O)N1CCC(NC(=O)CSCc2cnn(-c3ccccc3)c2-n2cccc2)CC1,i,8,2,-7.3*,i,i
COc1ccc(C(=O)C2CCCN(C(=O)C3=CCCC3)C2)c(C)c1 (stereo not given),i,2,9,-5*,35%*,i
Cn1c(=O)n(CC(=O)N2CCN(c3nnc(-c4ccccc4)c4ccccc34)CC2)c2ccccc21,i,-9,-7,-5.8*,i,i
COc1ccc(-c2[nH]ncc2CNCCn2cccn2)c(F)c1,i,1,-7,i,/,/
COc1ccc(NS(=O)(=O)c2ccc(NC(=O)c3ccccc3Br)cc2)nn1,i,10,14,-8.5*,19%*,i
Cc1ccc(O)c(N/C=C/C(=O)c2ccc(F)cc2)c1,i,-12,1,i,/,/
Cc1noc(C)c1CSCC(=O)N(C)CC(=O)Nc1ccc(F)c(F)c1F,i,-7,6,i,/,/
CCCc1cc2c(=O)c(-c3cscn3)c(C(=O)OCC)oc2cc1O,i,-11,0,-5.8*,28%*,i
Cc1cccc(NC(=O)NCc2ccc3c(c2)OCO3)c1C,i,3,25,-5.2*,i,i
CCOC(=O)c1c(C)[nH]c(C)c1S(=O)(=O)NCC(=O)Nc1ccccn1,i,-16,-3,i,/,/
O=C(Nc1ccc(S(=O)(=O)Nc2nccs2)cc1)c1c(F)c(F)c(F)c(F)c1F,i,3,4,-5*,35%*,i
O=C(CSc1ccc(-c2ccccn2)nn1)NCc1ccc(Cl)cc1,i,?,5,i,/,/
O=S(=O)(c1ccc(N2CCCC2)nc1)N1CCCC1,i,1,10,-5.8*,43%*,i
C[C@H]1CC[C@H]2C(=O)N3[C@H](c4cccc(N5CCCC5=O)c4)[C@@H](C)CC[C@H]3C(=O)N2[C@@H]1c1cccc(N2CCCC2=O)c1,i,48,-7,i,/,/
O=C(COC(=O)c1nc(Cl)ccc1Cl)NNC(=O)c1cccs1,i,-11,18,i,/,/
Cc1cc(C)cc(N=Cc2[nH]c3ccc(Br)c(Cl)c3c2O)c1,i,-4,-12,i,/,/
SMILES,CHT PAM,T cruzi inh,PolyA inh,CHT inh,CHT block conf,HEK293 MPD ctr
Cc1cc2c(cc(C(=O)N3CCC(C(=O)NC4CCCC4)CC3)n2Cc2c(F)cccc2Cl)o1,i,51,7,-6.6*,i,i
CCc1[nH]nc(C(=O)N/N=C/c2ccncc2)c1C,i,-6,-4,i,/,/
CCN(CC)C(=O)N1CCN(S(=O)(=O)c2ccc(C)c(C)c2)CC1,i,-3,11,-7.4*,37%*,i
Cc1c(O)c(CN2CCCC2)cc2c1oc(=O)c1ccccc12,i,-18,5,i,/,/
COc1ccc(-n2nc3c(c2NC(=O)CCCl)CSC3)cc1,i,-17,9,i,/,/
CC(C)(O)c1[nH]c2cc(F)ccc2c1C(C)(C)O,i,18,18,i,/,/
CCN(CC)S(=O)(=O)c1cc(C(=O)N2CCc3ccccc32)ccc1Cl,i,10,3,-5.8*,67%*,i
COc1ccccc1N1CCN(CC(=O)Nc2ccc(CN3CCCCC3)cc2)CC1,i,7,-1,i,/,/
C=C1C(=O)O[C@H]2C[C@]3(C)C([C@@H](OC(=O)/C(C)=C/C)[C@H]12)[C@](C)(O)CC[C@H]3O (stereo not given in full),i,-9,5,i,/,/
COc1ccc(-n2c(-c3ccccc3)c[n+]3c2CCC3)cc1,i,12,6,i,/,/
O=C(C1CCCN(c2ncnc3c2nc2n3CCCCC2)C1)N1CCN(c2ccccc2)CC1 (stereo not given),i,10,-4,-6.4*,15%*,i
CN1C2=NCCN2C(=O)c2cc(Cl)ccc21,i,-4,5,i,/,/
CCn1c(SCc2ccccc2)nnc1-c1ccc(S(=O)(=O)N2CCCCC2)cc1,i,31,-9,-5.9*,i,i
CC1CCCCC1NC(=S)Nc1ccc(SC(F)F)cc1 (stereo not given),i,30,-11,-5.5*,66%*,i
CC1CCN(S(=O)(=O)c2ccc3c(c2)N(CC(=O)NCCCN2CCCCC2C)C(=O)CS3)CC1 (stereo not given),i,28,11,-5.5*,44%*,i
CN(C)c1nc(-c2ccccn2)nnc1-c1ccccc1,i,50,-6,i,/,/
CSCCCc1cn([C@@H](CO)C(=O)NCCCCCCCCCCC(=O)N2CCNCC2)nn1,i,-12,-8,i,/,/
Cn1c(SCc2ccc(C#N)cc2Cl)nc2ccccc21,i,-3,-15,-11*,3.8%*,i
Cc1[nH]n(C(N)=S)c(=O)c1N=Nc1cccc(C(F)(F)F)c1,i,-13,-5,i,/,/
CC(C)CCNC(=O)C(c1ccco1)N(Cc1ccccc1)C(=O)c1snc(C(N)=O)c1N (stereo not given),i,14,-2,i,/,/
O=[N+]([O-])c1ccc(N2CCN(S(=O)(=O)c3ccccc3)CC2)cc1,i,5,15,i,/,/
O=C(CCCn1c(=S)[nH]c2ccccc2c1=O)N1CCOCC1,i,-3,5,i,/,/
COc1cccc(CCN2CCC(CNS(=O)(=O)c3cc(-c4cc(C)no4)ccc3OC)CC2)c1,i,22,6,i,/,/
Cc1ccc(OCC(O)Cn2c(=N)n(Cc3ccccc3)c3ccccc32)cc1 (stereo not given),i,?,0,-9*,51%*,i
